Results: ChEMBL document CHEMBL1806394, “Synthesis, in vitro evaluation and molecular docking studies of new triazole derivatives as antifungal agents” (2011)
≈ marks a conversion by molar mass, not a printed value.

Key:
Type in all cases: functional
Candida tropicalis = assay: Antifungal activity against Candida tropicalis by micro-broth dilution method
How it was run: (§1)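 MIC80 determined by broth microdilution following NCCLS methods. C. albicans SC5314 and Y0109 and C. neoformans BLS108 served as quality-control strains and were included in every assay. Fluconazole, itraconazole, voriconazole and amphotericin B were run as positive controls.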

Kluyveromyces marxianus = assay: Antifungal activity against Candida kefyr by micro-broth dilution method
Candida parapsilosis = assay: Antifungal activity against Candida parapsilosis by micro-broth dilution method; details: Lodderomyces parapsilosis; how it was run: as §1
Candida albicans [1] = assay: Antifungal activity against Candida albicans SC5314 by micro-broth dilution method; how it was run: as §1
Aspergillus fumigatus = assay: Antifungal activity against Aspergillus fumigatus by micro-broth dilution method; how it was run: as §1
Cryptococcus neoformans = assay: Antifungal activity against Cryptococcus neoformans BLS108 by micro-broth dilution method; how it was run: as §1
Candida albicans [2] = assay: Antifungal activity against Candida albicans Y0109 by micro-broth dilution method; how it was run: as §1
Trichophyton rubrum = assay: Antifungal activity against Trichophyton rubrum by micro-broth dilution method; how it was run: as §1

SMILES	MIC80 (Candida tropicalis) [µg/mL]	MIC80 (Kluyveromyces marxianus) [µg/mL]	MIC80 (Candida parapsilosis) [µg/mL]	MIC80 (Candida albicans [1]) [µg/mL]	MIC80 (Aspergillus fumigatus) [µg/mL]	MIC80 (Cryptococcus neoformans) [µg/mL]	MIC80 (Candida albicans [2]) [µg/mL]	MIC80 (Trichophyton rubrum) [µg/mL]
O=C(/C=C/c1ccc(Cl)cc1)Nc1ccc(-n2cnn(CC(O)(Cn3cncn3)c3ccc(F)cc3F)c2=O)cc1 (single isomer, unassigned)	> 64	> 64	> 64	4 (≈ 6.92 µM)	> 64	> 64	16 (≈ 27.7 µM)	> 64
O=C(/C=C/c1ccc(F)cc1)Nc1ccc(-n2cnn(CC(O)(Cn3cncn3)c3ccc(F)cc3F)c2=O)cc1 (single isomer, unassigned)	> 64	> 64	> 64	> 64	> 64	> 64	> 64	> 64
Cc1ccccc1C(=O)Nc1ccc(-n2cnn(CC(O)(Cn3cncn3)c3ccc(F)cc3F)c2=O)cc1 (single isomer, unassigned)	1 (≈ 1.88 µM)	> 64	0.0156 (≈ 0.0293 µM)	0.25 (≈ 0.47 µM)	> 64	> 64	0.0625 (≈ 0.118 µM)	> 64
O=C(/C=C/c1ccc(Cl)c(Cl)c1)Nc1ccc(-n2cnn(CC(O)(Cn3cncn3)c3ccc(F)cc3F)c2=O)cc1 (single isomer, unassigned)	4 (≈ 6.53 µM)	> 64	64 (≈ 105 µM)	4 (≈ 6.53 µM)	> 64	> 64	4 (≈ 6.53 µM)	> 64
O=C(/C=C/c1cccc([N+](=O)[O-])c1)Nc1ccc(-n2cnn(CC(O)(Cn3cncn3)c3ccc(F)cc3F)c2=O)cc1 (single isomer, unassigned)	0.25 (≈ 0.425 µM)	16 (≈ 27.2 µM)	0.0039 (≈ 0.00663 µM)	0.00024 (≈ 0.000408 µM)	> 64	> 64	0.00024 (≈ 0.000408 µM)	64 (≈ 109 µM)
Cc1cccc(/C=C/C(=O)Nc2ccc(-n3cnn(CC(O)(Cn4cncn4)c4ccc(F)cc4F)c3=O)cc2)c1C (single isomer, unassigned)	16 (≈ 28 µM)	> 64	> 64	1 (≈ 1.75 µM)	> 64	> 64	4 (≈ 7 µM)	> 64
O=C(/C=C/c1cccc(Br)c1)Nc1ccc(-n2cnn(CC(O)(Cn3cncn3)c3ccc(F)cc3F)c2=O)cc1 (single isomer, unassigned)	1 (≈ 1.61 µM)	> 64	16 (≈ 25.7 µM)	1 (≈ 1.61 µM)	> 64	16 (≈ 25.7 µM)	1 (≈ 1.61 µM)	> 64
O=C(/C=C/c1ccccc1[N+](=O)[O-])Nc1ccc(-n2cnn(CC(O)(Cn3cncn3)c3ccc(F)cc3F)c2=O)cc1 (single isomer, unassigned)	1 (≈ 1.7 µM)	> 64	1 (≈ 1.7 µM)	1 (≈ 1.7 µM)	> 64	> 64	1 (≈ 1.7 µM)	> 64
COc1cccc(C(=O)Nc2ccc(-n3cnn(CC(O)(Cn4cncn4)c4ccc(F)cc4F)c3=O)cc2)c1 (single isomer, unassigned)	1 (≈ 1.83 µM)	16 (≈ 29.2 µM)	0.0625 (≈ 0.114 µM)	0.0625 (≈ 0.114 µM)	> 64	> 64	0.0625 (≈ 0.114 µM)	> 64
O=C(Nc1ccc(-n2cnn(CC(O)(Cn3cncn3)c3ccc(F)cc3F)c2=O)cc1)c1ccc(Cl)cc1 (single isomer, unassigned)	1 (≈ 1.81 µM)	1 (≈ 1.81 µM)	1 (≈ 1.81 µM)	1 (≈ 1.81 µM)	> 64	0.0625 (≈ 0.113 µM)	1 (≈ 1.81 µM)	> 64
Cc1ccc(C(=O)Nc2ccc(-n3cnn(CC(O)(Cn4cncn4)c4ccc(F)cc4F)c3=O)cc2)c(C)c1 (single isomer, unassigned)	1 (≈ 1.83 µM)	64 (≈ 117 µM)	0.0625 (≈ 0.115 µM)	0.0625 (≈ 0.115 µM)	> 64	> 64	0.0625 (≈ 0.115 µM)	> 64
O=C(/C=C/c1ccc([N+](=O)[O-])cc1)Nc1ccc(-n2cnn(CC(O)(Cn3cncn3)c3ccc(F)cc3F)c2=O)cc1 (single isomer, unassigned)	> 64	> 64	1 (≈ 1.7 µM)	> 64	> 64	> 64	> 64	> 64
Cc1ccc(C(=O)Nc2ccc(-n3cnn(CC(O)(Cn4cncn4)c4ccc(F)cc4F)c3=O)cc2)cc1C (single isomer, unassigned)	0.25 (≈ 0.458 µM)	4 (≈ 7.33 µM)	0.25 (≈ 0.458 µM)	0.25 (≈ 0.458 µM)	> 64	64 (≈ 117 µM)	0.25 (≈ 0.458 µM)	> 64
CCCc1ccc(C(=O)Nc2ccc(-n3cnn(CC(O)(Cn4cncn4)c4ccc(F)cc4F)c3=O)cc2)cc1 (single isomer, unassigned)	1 (≈ 1.79 µM)	> 64	4 (≈ 7.15 µM)	0.0039 (≈ 0.00697 µM)	> 64	> 64	1 (≈ 1.79 µM)	> 64
O=C(Nc1ccc(-n2cnn(CC(O)(Cn3cncn3)c3ccc(F)cc3F)c2=O)cc1)c1ccc(OC(F)(F)F)cc1 (single isomer, unassigned)	64 (≈ 106 µM)	> 64	1 (≈ 1.66 µM)	0.25 (≈ 0.416 µM)	> 64	> 64	1 (≈ 1.66 µM)	4 (≈ 6.65 µM)
OC(Cn1cncn1)(Cn1cncn1)c1ccc(F)cc1F [FLUCONAZOLE]	1 (≈ 3.27 µM)	4 (≈ 13.1 µM)	0.25 (≈ 0.816 µM)	0.25 (≈ 0.816 µM)	> 64	1 (≈ 3.27 µM)	0.25 (≈ 0.816 µM)	1 (≈ 3.27 µM)
CCCCc1ccc(C(=O)Nc2ccc(-n3cnn(CC(O)(Cn4cncn4)c4ccc(F)cc4F)c3=O)cc2)cc1 (single isomer, unassigned)	0.25 (≈ 0.436 µM)	> 64	0.0625 (≈ 0.109 µM)	0.0156 (≈ 0.0272 µM)	> 64	> 64	0.0156 (≈ 0.0272 µM)	> 64
Cc1ccc(C(=O)Nc2ccc(-n3cnn(CC(O)(Cn4cncn4)c4ccc(F)cc4F)c3=O)cc2)cc1 (single isomer, unassigned)	1 (≈ 1.88 µM)	16 (≈ 30.1 µM)	0.25 (≈ 0.47 µM)	0.0625 (≈ 0.118 µM)	> 64	> 64	0.0625 (≈ 0.118 µM)	> 64
O=C(Nc1ccc(-n2cnn(CC(O)(Cn3cncn3)c3ccc(F)cc3F)c2=O)cc1)c1ccc(F)cc1 (single isomer, unassigned)	0.0625 (≈ 0.117 µM)	4 (≈ 7.47 µM)	0.0625 (≈ 0.117 µM)	0.0625 (≈ 0.117 µM)	> 64	64 (≈ 120 µM)	1 (≈ 1.87 µM)	16 (≈ 29.9 µM)
Cc1ccc(/C=C/C(=O)Nc2ccc(-n3cnn(CC(O)(Cn4cncn4)c4ccc(F)cc4F)c3=O)cc2)cc1 (single isomer, unassigned)	4 (≈ 7.17 µM)	> 64	> 64	1 (≈ 1.79 µM)	> 64	> 64	4 (≈ 7.17 µM)	> 64
O=C(Nc1ccc(-n2cnn(CC(O)(Cn3cncn3)c3ccc(F)cc3F)c2=O)cc1)c1ccccc1Br (single isomer, unassigned)	4 (≈ 6.71 µM)	> 64	1 (≈ 1.68 µM)	1 (≈ 1.68 µM)	> 64	16 (≈ 26.8 µM)	4 (≈ 6.71 µM)	> 64
